Values after ≈ are worked out from the molar mass of the structure shown.
Key:
[1] = species: Mus musculus; assay: Ratio between maximum dose within 10% body weight loss to tumor growth inhibition; type: functional
[2] = species: Mus musculus; assay: Percentage change in body weight; type: functional
[3] = tested on: HeLa; assay: Inhibitory activity against HeLaS3 human uterine cervix carcinoma cells; type: functional, cell-based
Summary of the method: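 HeLaS3 human uterine cervix carcinoma cells were exposed to the drug. The value is the drug concentration that inhibits cell growth by 50%.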

[4] = species: Mus musculus; assay: Percentage tumor growth inhibition as compared with the untreated group; type: functional; design: concentration or dose not given beside the values
[5] = tested on: SBC-3; assay: Cytotoxicity against human cancer cell lines SBC-3 of lung; type: functional, cell-based
[6] = tested on: Homo sapiens; assay: Antitumor activity against human colon CX-1 tumor Xenografts in Athymic mice at a dose of 7.81 micro g/kg; type: functional
Summary of the method: (§1)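 Athymic mice bearing human colon CX-1 tumour xenografts. Dose given in µg/kg. Read-out is percent tumour growth inhibition (TGI) relative to the untreated group.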

[7] = tested on: KATO III stomach cancer cell line; assay: Cytotoxicity against human cancer cell lines KATO III (gastric); type: functional, cell-based
[8] = tested on: PC-3; assay: Cytotoxicity against human cancer cell lines PC-3 of lung; type: functional, cell-based
[9] = tested on: ZR-75-1; assay: Cytotoxicity against human cancer cell lines ZR-75-1 of breast.; type: functional, cell-based
[10] = Cytotoxicity against human cancer cell lines SBC-3 /ADR of lung (adriamycin resistant); type: functional, cell-based
[11] = tested on: DLD-1; assay: Cytotoxicity against human cancer cell lines DLD-1 of colon.; type: functional, cell-based
[12] = tested on: A2780; assay: Cytotoxicity against human cancer cell lines A2780 (ovarian); type: functional, cell-based
[13] = tested on: Homo sapiens; assay: Antitumor activity against human colon CX-1 tumor Xenografts in Athymic mice at a dose of 3.91 micro g/kg; type: functional
Summary of the method: (§2)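 Athymic mice carried implanted human colon CX-1 tumor xenografts. Each line gives the dose in μg/kg. Read-out is percentage tumor growth inhibition relative to the untreated group.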

[14] = tested on: Homo sapiens; assay: Antitumor activity against human colon CX-1 tumor Xenografts in Athymic mice at a dose of 9180 micro g/kg; type: functional; summary of the method: as §2
[15] = tested on: Homo sapiens; assay: Antitumor activity against human colon CX-1 tumor Xenografts in Athymic mice at a dose of 15.6 micro g/kg; type: functional; summary of the method: as §1
[16] = Homo sapiens, HeLa, read-out: IC50

SMILES | Ratio [1] | Body weight change [2] [%] | IC50 [3, 16] [ng/mL] | Inhibition [4] [%] | other results
COC(=O)c1c(C(F)(F)F)[nH]c2c(O)cc3c(c12)[C@H](CCl)CN3C(=O)/C=C/c1ccc(/C=C/C(=O)N2C[C@@H](CCl)c3c2cc(O)c2[nH]c(C(F)(F)F)c(C(=O)OC)c32)c2c1OCO2 | 13.3 | -2 | 0.00595 (≈ 0.00644 nM) | 90 | –
COC(=O)c1c(C(F)(F)F)[nH]c2c(O)cc3c(c12)[C@H](CCl)CN3C(=O)/C=C/c1ccc(/C=C/C(=O)N2C[C@@H](CCl)c3c2cc(O)c2[nH]c(C(F)(F)F)c(C(=O)OC)c32)c2c(OC)ccc(OC)c12 | – | – | 0.00934 (≈ 0.00944 nM) | – | –
COC(=O)c1c(C(F)(F)F)[nH]c2c(O)cc3c(c12)[C@H](CCl)CN3C(=O)/C=C/c1ccc(/C=C/C(=O)N2C[C@@H](CCl)c3c2cc(O)c2[nH]c(C(F)(F)F)c(C(=O)OC)c32)c2ccccc12 | 7.4 | 3 | 0.011 (≈ 0.0118 nM) | 85 | –
COC(=O)c1c(C(F)(F)F)[nH]c2c(O)cc3c(c12)[C@H](CCl)CN3C(=O)/C=C/c1ccccc1/C=C/C(=O)N1C[C@@H](CCl)c2c1cc(O)c1[nH]c(C(F)(F)F)c(C(=O)OC)c21 | – | -6 | 87.6 (≈ 99.6 nM) | 70 | –
COC(=O)c1c(C(F)(F)F)[nH]c2c(O)cc3c(c12)[C@H](CCl)CN3C(=O)/C=C/c1ccc(-c2ccc(-c3ccc(/C=C/C(=O)N4C[C@@H](CCl)c5c4cc(O)c4[nH]c(C(F)(F)F)c(C(=O)OC)c54)cc3)cc2)cc1 | – | -11 | 48.3 (≈ 46.8 nM) | 84 | –
COC(=O)c1c(C(F)(F)F)[nH]c2c(O)cc3c(c12)[C@H](CCl)CN3C(=O)/C=C/c1cccc(-c2ccc(-c3cccc(/C=C/C(=O)N4C[C@@H](CCl)c5c4cc(O)c4[nH]c(C(F)(F)F)c(C(=O)OC)c54)c3)cc2)c1 | – | – | > 100 | – | –
COC(=O)c1c(C(F)(F)F)[nH]c2c(O)cc3c(c12)[C@H](CCl)CN3C(=O)/C=C/c1ccc(/C=C/C(=O)N2C[C@@H](CCl)c3c2cc(O)c2[nH]c(C(F)(F)F)c(C(=O)OC)c32)c2c1C(=O)c1ccccc1C2=O | 6.6 | -4 | 0.523 (≈ 0.518 nM) | 84 | –
COC(=O)c1c(C(F)(F)F)[nH]c2c(O)cc3c(c12)[C@H](CCl)CN3C(=O)/C=C/c1ccc(/C=C/C(=O)N2C[C@@H](CCl)c3c2cc(O)c2[nH]c(C(F)(F)F)c(C(=O)OC)c32)cc1 | 30.7 | -5 | – | 89 | IC50 ([5]; sbc-3): 0.00122 ng/mL (≈ 0.00139 nM); Inhibition [6]: 83%; IC50 [7]: 0.816 ng/mL (≈ 0.928 nM); IC50 [8]: 0.148 ng/mL (≈ 0.168 nM); IC50 ([9]; zr-75-1): 0.00463 ng/mL (≈ 0.00526 nM); IC50 [10]: 0.00349 ng/mL (≈ 0.00397 nM); IC50 ([3]; hela): 0.00274 ng/mL (≈ 0.00312 nM); IC50 [11]: 0.0149 ng/mL (≈ 0.0169 nM); IC50 ([12]; a2780): 0.000397 ng/mL (≈ 0.000451 nM); Inhibition [13]: 77%
COC(=O)c1c(C(F)(F)F)[nH]c2c(O)cc3c(c12)[C@H](CCl)CN3C(=O)/C=C/c1ccc(-c2ccc(/C=C/C(=O)N3C[C@@H](CCl)c4c3cc(O)c3[nH]c(C(F)(F)F)c(C(=O)OC)c43)cn2)nc1 | 3.6 | 4 | 0.0198 (≈ 0.0207 nM) | 88 | –
COc1cccc2c1C(=O)c1c(O)c3c(c(O)c1C2=O)C[C@@](O)(C(=O)CO)C[C@@H]3O[C@H]1C[C@H](N)[C@H](O)[C@H](C)O1 [DOXORUBICIN] | – | – | – | – | IC50 ([5]; Homo sapiens, SBC-3, read-out: IC50): 11.2 ng/mL (≈ 20.6 nM); IC50 [7]: 905 ng/mL (≈ 1670 nM); IC50 ([9]; Homo sapiens, ZR-75-1, read-out: IC50): 6.39 ng/mL (≈ 11.8 nM); IC50 [10]: 129 ng/mL (≈ 237 nM); IC50 [11]: 136 ng/mL (≈ 250 nM); IC50 ([12]; Homo sapiens, A2780, read-out: IC50): 12.1 ng/mL (≈ 22.3 nM)
CO[C@@]12[C@H](COC(N)=O)C3=C(C(=O)C(C)=C(N)C3=O)N1C[C@@H]1N[C@@H]12 [MITOMYCIN] | – | – | – | – | Inhibition [14]: 65%
COC(=O)c1c(C(F)(F)F)[nH]c2c(O)cc3c(c12)[C@H](CCl)CN3C(=O)/C=C/c1cccc(/C=C/C(=O)N2C[C@@H](CCl)c3c2cc(O)c2[nH]c(C(F)(F)F)c(C(=O)OC)c32)c1 | – | -5 | 54.6 (≈ 62.1 nM) | 91 | –
COC(=O)c1c(C(F)(F)F)[nH]c2c(O)cc3c(c12)[C@H](CCl)CN3C(=O)/C=C/c1ccc(/C=C/C(=O)N2C[C@@H](CCl)c3c2cc(O)c2[nH]c(C(F)(F)F)c(C(=O)OC)c32)c2c1OCCO2 | 9 | 3 | – | 91 | IC50 ([3]; hela): 0.00276 ng/mL (≈ 0.00294 nM)
COC(=O)c1c(C(F)(F)F)[nH]c2c(O)cc3c(c12)[C@H](CCl)CN3C(=O)/C=C/c1c2ccccc2c(/C=C/C(=O)N2C[C@@H](CCl)c3c2cc(O)c2[nH]c(C(F)(F)F)c(C(=O)OC)c32)c2ccccc12 | – | -18 | 1.51 (≈ 1.54 nM) | 75 | –
COC(=O)c1c(C(F)(F)F)[nH]c2c(O)cc3c(c12)[C@H](CCl)CN3C(=O)/C=C/c1ccc(/C=C/C(=O)N2C[C@@H](CCl)c3c2cc(O)c2[nH]c(C(F)(F)F)c(C(=O)OC)c32)c2cc3ccccc3cc12 | 3.5 | -6 | 3.25 (≈ 3.32 nM) | 82 | –
COC(=O)c1c(C(F)(F)F)[nH]c2c(O)cc3c(c12)[C@H](CCl)CN3C(=O)/C=C/c1cc(OC)c(/C=C/C(=O)N2C[C@@H](CCl)c3c2cc(O)c2[nH]c(C(F)(F)F)c(C(=O)OC)c32)cc1OC | >6.5 | 3 | 9.71 (≈ 10.3 nM) | 81 | –
COC(=O)c1c(C(F)(F)F)[nH]c2c(O)cc3c(c12)[C@H](CCl)CN3C(=O)/C=C/c1ccc(/C=C/C(=O)N2C[C@@H](CCl)c3c2cc(O)c2[nH]c(C(F)(F)F)c(C(=O)OC)c32)c(OC)c1OC | 4.6 | -1 | – | 89 | IC50 ([3]; hela): 0.00158 ng/mL (≈ 0.00168 nM)
Cc1c[nH]c2c(O)cc3c(c12)[C@H](CCl)CN3C(=O)c1cc2cc(NC(=O)Nc3ccc4[nH]c(C(=O)N5C[C@@H](CCl)c6c5cc(O)c5[nH]cc(C)c65)cc4c3)ccc2[nH]1 [BIZELESIN] | 8.4 | -3 | – | 90 | Inhibition [15]: 56%; Inhibition [6]: 53%
CCc1c(/C=C/C(=O)N2C[C@@H](CCl)c3c2cc(O)c2[nH]c(C(F)(F)F)c(C(=O)OC)c32)ccc(/C=C/C(=O)N2C[C@@H](CCl)c3c2cc(O)c2[nH]c(C(F)(F)F)c(C(=O)OC)c32)c1CC | – | – | – | – | IC50 ([3]; hela): 0.00138 ng/mL (≈ 0.00147 nM)
COC(=O)c1c(C(F)(F)F)[nH]c2c(O)cc3c(c12)[C@H](CCl)CN3C(=O)/C=C/c1ccc(-c2ccc(/C=C/C(=O)N3C[C@@H](CCl)c4c3cc(O)c3[nH]c(C(F)(F)F)c(C(=O)OC)c43)cc2)cc1 | 3.7 | 4 | 0.141 (≈ 0.148 nM) | 83 | –
COC(=O)c1c(C(F)(F)F)[nH]c2c(O)cc3c(c12)[C@H](CCl)CN3C(=O)c1cc2cc(-c3ccc4[nH]c(C(=O)N5C[C@@H](CCl)c6c5cc(O)c5[nH]c(C(F)(F)F)c(C(=O)OC)c65)cc4c3)ccc2[nH]1 | 3.3 | 1 | – | 84 | IC50 ([3]; hela): 0.0049 ng/mL (≈ 0.00499 nM)
